Assay [1] deals with A549. The assay can be described thus: Antiproliferative activity against human A549 cells at 20 uM after 72 hrs by trypan blue exclusion method. It is filed as functional. The following applies: A549, 72 h.
Assay [2] concerns A549. The assay can be described thus: Induction of p53 protein expression in human A549 cells at 20 uM after 48 hrs by Western blot relative to untreated control. It is filed as functional. The procedure, abridged: (§1)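 A549 cells (RPMI 1640, 2 mM glutamine, 10% FBS, 37 °C, 5% CO2) treated with compound; lysate proteins (50 µg) run on 5–15% SDS–PAGE, blotted to nitrocellulose, probed with mouse anti-human p53 (DO1) and anti-GAPDH monoclonals, then HRP secondary. p53 level given as fold increase over control; mean ± SD of three independent experiments, one-tailed Student's t-test.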
(Immunoblotting shows a protein as a band on a membrane.)

In assay [3] the test system is A549. The assay can be described thus: Induction of p53 protein expression in human A549 cells at 10 uM after 72 hrs by Western blot relative to untreated control. It is filed as functional. The procedure, abridged: as §1
Assay [4] relates to A549. The assay can be described thus: Induction of p53 protein expression in human A549 cells at 10 uM after 48 hrs by Western blot relative to untreated control. It is filed as functional. In outline: as §1
The subject of assay [5] is A549. The assay can be described thus: Induction of p53 protein expression in human A549 cells at 20 uM after 72 hrs by Western blot relative to untreated control. It is filed as functional. The procedure, abridged:
as §1

For assay [6], the system named is A549. The assay can be described thus: Induction of DNA damage in human A549 cells. It is filed as functional, cell-based.
In assay [7] the test system is A549. The assay can be described thus: Cell cycle arrest in human A549 cells assessed as accumulation at S phase. It is filed as functional, cell-based.
In assay [8] the target is Epidermal growth factor receptor (Homo sapiens, UniProt P00533). The assay can be described thus: Inhibition of EGFR autophosphorylation in human A549 cells.
Sequence of Epidermal growth factor receptor (P00533 whole entry): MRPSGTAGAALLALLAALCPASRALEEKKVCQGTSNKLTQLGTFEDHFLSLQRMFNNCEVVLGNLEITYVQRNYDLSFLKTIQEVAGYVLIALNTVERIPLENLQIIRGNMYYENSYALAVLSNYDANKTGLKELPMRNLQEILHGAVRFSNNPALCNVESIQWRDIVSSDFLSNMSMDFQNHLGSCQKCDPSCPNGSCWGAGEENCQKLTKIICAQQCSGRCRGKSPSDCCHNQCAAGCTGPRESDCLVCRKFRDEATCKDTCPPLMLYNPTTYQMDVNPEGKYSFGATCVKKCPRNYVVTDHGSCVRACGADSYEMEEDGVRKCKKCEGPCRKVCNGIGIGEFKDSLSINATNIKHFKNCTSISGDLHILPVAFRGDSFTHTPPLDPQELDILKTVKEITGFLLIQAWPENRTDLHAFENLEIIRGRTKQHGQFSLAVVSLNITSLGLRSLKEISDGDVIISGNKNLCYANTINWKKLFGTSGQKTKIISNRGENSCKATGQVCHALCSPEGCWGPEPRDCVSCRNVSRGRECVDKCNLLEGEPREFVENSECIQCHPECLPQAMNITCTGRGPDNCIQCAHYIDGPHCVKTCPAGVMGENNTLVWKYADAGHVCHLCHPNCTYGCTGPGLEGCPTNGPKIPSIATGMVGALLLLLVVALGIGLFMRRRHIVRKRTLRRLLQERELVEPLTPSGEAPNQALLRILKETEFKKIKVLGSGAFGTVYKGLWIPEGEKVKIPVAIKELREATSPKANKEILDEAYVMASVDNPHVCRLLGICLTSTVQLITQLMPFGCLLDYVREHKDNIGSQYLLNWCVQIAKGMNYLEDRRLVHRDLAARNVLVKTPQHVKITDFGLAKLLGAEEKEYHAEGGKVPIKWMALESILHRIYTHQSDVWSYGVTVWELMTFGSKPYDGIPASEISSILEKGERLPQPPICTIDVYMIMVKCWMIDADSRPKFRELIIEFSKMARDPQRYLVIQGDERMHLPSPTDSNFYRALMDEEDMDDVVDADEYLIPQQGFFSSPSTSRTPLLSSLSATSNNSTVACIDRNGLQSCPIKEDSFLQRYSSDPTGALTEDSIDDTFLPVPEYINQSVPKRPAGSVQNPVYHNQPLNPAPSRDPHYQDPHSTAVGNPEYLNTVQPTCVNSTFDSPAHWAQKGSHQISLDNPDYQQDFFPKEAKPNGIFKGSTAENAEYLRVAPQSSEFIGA

Calls of active or inactive are those of the source. The rule behind the calls is not given here.

What is called inhibition is the relative decrease from the control value, in per cent. Read a low inhibition as a response near the control. In the case of `CC(=O)Nc1ccc(/C=C2\C(=O)NC(=O)N2CCc2ccccc2)cc1`, in the assay with A549 [1], the inhibition at 20 µM was determined as 39%. For the same compound, the “fold change (FC)” value in the assay on A549 [2] was determined as 1.7.

Regarding `O=C1NC(=O)N(CCc2ccccc2)/C1=C\c1ccccc1`, the inhibition at 20 µM in the assay with A549 [1] came out at 42%. Besides, the “fold change (FC)” value in the assay on A549 [2] was 1.3.

Regarding `O=C1NC(=O)N(CCc2ccccc2)/C1=C\c1cccc(Cl)c1`, the inhibition at 20 µM in the assay with A549 [1] was determined as 43%. In addition, the “fold change (FC)” value came out at 1.4 in the assay on A549 [3], 0.9 in the assay on A549 [4], 1.9 in the assay with A549 [5] and 1.2 in the assay with A549 [2].

In the assay on A549 [1], `CCCCN1C(=O)NC(=O)/C1=C/c1ccccc1` came in with an inhibition at 20 µM of 18%.

In turn, `CCCCN1C(=O)NC(=O)/C1=C\c1ccc(Cl)cc1` showed an inhibition at 20 µM in the assay with A549 [1] of 29%.

In the case of `O=C1NC(=O)N(CCc2ccccc2)/C1=C\c1cccc(O)c1`, the inhibition at 20 µM in the assay on A549 [1] is 40%. Further, in the assay on A549 [2], the “fold change (FC)” value was found to be 1.1.

In the assay on A549 [1], `O=C1NC(=O)N(Cc2ccccc2)/C1=C\c1ccccc1` had an inhibition at 20 µM of 42%. The “fold change (FC)” value in the assay with A549 [3] was 1.8; in the assay with A549 [4] it was 1.1; in the assay with A549 [5], 2.6; in the assay with A549 [2], 1.7.

With `O=C1NC(=O)N(Cc2ccccc2)/C1=C/c1ccccc1`, at 20 µM the inhibition with A549 [1] was 2.9%.

Consider `CN1C(=O)/C(=C\c2ccccc2)N(CCc2ccccc2)C1=O`, for which the inhibition at 20 µM in the assay on A549 [1] is 31%. The “fold change (FC)” value in the assay with A549 [2] is on record as 1.

In turn, `O=C1NC(=O)N(CCc2cccc(Cl)c2)/C1=C/c1ccccc1` yielded an inhibition at 20 µM in the assay with A549 [1] of 10%.

In turn, `O=C1NC(=O)N(Cc2ccccc2)/C1=C/c1ccc(O)cc1` came in with an inhibition at 20 µM in the assay on A549 [1] of 41%. The “fold change (FC)” value in the assay with A549 [2] is reported as 1.8.

Compound `O=C1NC(=O)N(CCc2ccccc2)/C1=C/c1cccc(Cl)c1` yielded an inhibition at 20 µM in the assay on A549 [1] of 35%.

With `CN1C(=O)/C(=C/c2ccccc2)N(CCc2ccccc2)C1=O`, the inhibition at 20 µM in the assay on A549 [1] came out at 45%. The “fold change (FC)” value in the assay with A549 [2] came out at 1.

In the case of `O=C1NC(=O)N(c2ccccc2)/C1=C\c1ccccc1`, the inhibition at 20 µM in the assay with A549 [1] came to 26%.

Compound `O=C1NC(=O)N(CCc2cccc(Cl)c2)/C1=C\c1ccccc1` yielded an inhibition at 20 µM in the assay on A549 [1] of 49%. For the same compound, the “fold change (FC)” value is reported as 1.1 in the assay on A549 [3], 0.7 with A549 [4], 2.2 with A549 [5] and 1.5 in the assay on A549 [2].

In the assay with A549 [1], `O=C1NC(=O)N(Cc2ccccc2)/C1=C\c1ccc(O)cc1` gave an inhibition at 20 µM of 32%. Also, the “fold change (FC)” value with A549 [2] stood at 2.

As for `CCCCCCN1C(=O)NC(=O)/C1=C/c1ccccc1`, in the assay with A549 [1], the inhibition at 20 µM was 0%.

Compound `O=C1NC(=O)N(CCc2ccccc2)/C1=C/c1cccc(O)c1` came in with an inhibition at 20 µM in the assay on A549 [1] of 28%. In the assay on A549 [2], the “fold change (FC)” value was 0.9.

On to `CN1C(=O)NC(=O)/C1=C/c1ccccc1`, for which, in the assay with A549 [1], the inhibition at 20 µM stood at 16%. Also, in the assay with A549 [2], the “fold change (FC)” value worked out at 1.

On to `CN1C(=O)NC(=O)/C1=C\c1ccccc1`, for which testing at 20 µM with A549 [1] gave an inhibition of 5.7%. For the same compound, the “fold change (FC)” value in the assay on A549 [2] stood at 1.1.

On to `CCCCN1C(=O)NC(=O)/C1=C\c1ccccc1`, for which, in the assay on A549 [1], the inhibition at 20 µM came to 6.8%.

`CC(=O)Nc1ccc(/C=C2/C(=O)NC(=O)N2CCc2ccccc2)cc1` registered an inhibition at 20 µM in the assay with A549 [1] of 32%.

Take `O=C1NC(=O)N(CCc2ccccc2)/C1=C/c1ccccc1`: in the assay with A549 [1], at 20 µM the inhibition was 9.4%. The “fold change (FC)” value with A549 [2] was determined as 1.2.

As to `CCCCN1C(=O)NC(=O)/C1=C/c1ccc(Cl)cc1`, in the assay on A549 [1], testing at 20 µM gave an inhibition of 26%.

`O=C1NC(=O)N(CCc2ccccc2)[C@@H]1Cc1ccccc1` registered an inhibition at 20 µM in the assay on A549 [1] of 7.2%. In the assay with A549 [2], the “fold change (FC)” value is reported as 1.

As to `COc1ccc(/C=C2\C(=O)NC(=O)N2CCc2ccccc2)cc1`, in the assay on A549 [1], 20 µM produced 35% inhibition. In addition, in the assay on A549 [2], the “fold change (FC)” value turned out to be 1.

With `CCCCCCN1C(=O)NC(=O)/C1=C\c1ccccc1`, the inhibition at 20 µM with A549 [1] is 14%.

By IC50 is commonly meant the midpoint of a concentration-inhibition curve. Low readings indicate greater potency in that assay, high ones weaker potency in that assay. Take `O=C1NC(=O)N(CCc2ccccc2)/C1=C/c1ccc(O)cc1`: the outcome with A549 [6] and with A549 [7] was Active. Testing at 20 µM in the assay with A549 [1] gave an inhibition of 53%. In addition, the “fold change (FC)” value with A549 [3] was found to be 1.4; in the assay with A549 [4], 1; in the assay on A549 [5], 3.2; with A549 [2], 2.3. In assay [8], this compound returned an IC50 of 19 µM.

In the assay with A549 [1], `O=C1NC(=O)N(CCc2ccccc2)/C1=C\c1ccc(O)cc1` registered an inhibition at 20 µM of 44%. The “fold change (FC)” value in the assay with A549 [3] is on record as 1.7; with A549 [4] it was 0.9; in the assay on A549 [5] it was 2.7; in the assay with A549 [2] it was 1.5.

Turning to `O=C1NC(=O)N(c2ccccc2)/C1=C/c1ccccc1`, the inhibition at 20 µM in the assay on A549 [1] is 18%.
